Measured values taken from ChEMBL document CHEMBL1932986, “Synthesis and in vitro antimycobacterial activity of compounds derived from (R)- and (S)-2-amino-1-butanol - The crucial role of the configuration” (Eur J Med Chem, 2012).
Values after ≈ are worked out from the molar mass of the structure shown. Active and inactive are the calls of the source. No cut-off for these calls is given here.

Columns and labels:
[1] = tested on: Mycobacterium tuberculosis; assay: Antimycobacterial activity against Mycobacterium tuberculosis H37Rv after 45 days; format: functional
In short: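 Canetti proportion method. Compound in DMSO is added to Löwenstein–Jensen egg medium before coagulation (30 min, 85 °C), tested at three levels plus a lower one where needed. Tubes are inoculated with H37Rv at 10⁵ cells/ml and incubated 45 days at 37 °C. Colony counts versus drug-free control give percentage inhibition.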

[2] = Solubility of the compound in deionized water; format: physicochemical
[3] = tested on: Mycobacterium tuberculosis; assay: Ratio of ethambutol dihydrochloride MIC to compound MIC for Mycobacterium tuberculosis H37Rv; format: functional
[4] = tested on: HEK-293T; assay: Cytotoxicity against human HEK293T cells after 72 hrs by MTT assay; format: cell-based
In short: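 293T cells in RPMI-1640 with 10% heat-inactivated FCS and 2 mM L-glutamine, 37 °C, 5% CO2. Cells seeded at 3.5 × 10⁵ cells/ml, grown 24 h, then exposed 72 h to DMSO-diluted compounds (final solvent ≤0.5%), ≥8 wells per concentration. MTT added 4 h, formazan dissolved in 5% HCOOH/2-propanol, absorbance read at 580 nm. IC50 obtained by sigmoidal nonlinear regression against untreated control.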

[5] = Selectivity index, ratio of IC50 for human HEK293T cells to MIC for Mycobacterium tuberculosis H37Rv; format: functional, HEK-293T
[6] = tested on: Bacillus subtilis; assay: Antibacterial activity against Bacillus subtilis ATCC 6633 at 50 mg/ml after 24 hrs by agar diffusion test; format: functional; details: for zone of inhibition at 50000 µg/mL: ATCC 6633, 24 h, read-out: DIZ
In short: (§1)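 Agar diffusion: wells in agar filled with […] DMSO solution of compound at various concentrations; diameter of clear zone around application point measured. Bacteria grown 24 h at 37 °C on nutrient agar. Compounds first screened at 50 mg/ml; those active then tested at lower concentrations. Bracketed value = lowest concentration (mg/ml) giving zone >11 mm, reported only if activity retained at ≤1.25 mg/ml.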

[7] = tested on: Bacillus; assay: Antibacterial activity against Bacillus idosus B 241 at 50 mg/ml after 24 hrs by agar diffusion test; format: functional; details: for zone of inhibition at 50000 µg/mL: B 241, 24 h, read-out: DIZ; in short: as §1
[8] = tested on: Bacillus mycoides; assay: Antibacterial activity against Bacillus mycoides DSMZ 274 at 50 mg/ml after 24 hrs by agar diffusion test; format: functional; details: for zone of inhibition at 50000 µg/mL: DSMZ 274, 24 h, read-out: DIZ; in short: as §1
[9] = tested on: Bacillus cereus; assay: Antibacterial activity against Bacillus cereus ATCC 11778 at 50 mg/ml after 24 hrs by agar diffusion test; format: functional; details: for zone of inhibition at 50000 µg/mL: ATCC 11778, 24 h, read-out: DIZ; in short: as §1
[10] = tested on: Staphylococcus aureus; assay: Antibacterial activity against Staphylococcus aureus NRRL B 313 at 50 mg/ml after 24 hrs by agar diffusion test; format: functional; details: for zone of inhibition at 50000 µg/mL: NRRL B 313, 24 h, read-out: DIZ
In short: (§2)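 Agar diffusion: bacteria grown 24 h at 37 °C on nutrient agar. Wells in the agar are filled with […] of compound solution in DMSO at various concentrations. The diameter of the clear zone around the application point is measured. Bracketed values give the lowest concentration (mg/ml) that produces a zone >11 mm. A first screen is run at 50 mg/ml.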

[11] = tested on: Escherichia coli; assay: Antibacterial activity against Escherichia coli ATCC 8739 at 50 mg/ml after 24 hrs by agar diffusion test; format: functional; details: for zone of inhibition at 50000 µg/mL: ATCC 8739, 24 h, read-out: DIZ; in short: as §1
[12] = tested on: Candida tropicalis; assay: Antifungal activity against Candida tropicalis ATCC 20336 at 50 mg/ml after 72 hrs by agar diffusion test; format: functional; details: for zone of inhibition at 50000 µg/mL: ATCC 20336, 72 h, read-out: DIZ
In short: (§3)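 Agar diffusion: yeasts grown on yeast peptone dextrose agar and fungi on potato dextrose agar. Wells are filled with […] of compound solution in DMSO at various concentrations, and the clear-zone diameter is measured. Bracketed values give the lowest concentration (mg/ml) that produces a zone >11 mm. A first screen is run at 50 mg/ml.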

[13] = tested on: Saccharomyces cerevisiae; assay: Antifungal activity against Saccharomyces cerevisiae ATCC 9763 at 50 mg/ml after 72 hrs by agar diffusion test; format: functional; details: for zone of inhibition at 50000 µg/mL: ATCC 9763, 72 h, read-out: DIZ; in short: as §3
[14] = tested on: Penicillium chrysogenum; assay: Antifungal activity against Penicillium chrysogenum CECT 2802 at 50 mg/ml after 72 hrs by agar diffusion test; format: functional; details: for zone of inhibition at 50000 µg/mL: CECT 2802, 72 h, read-out: DIZ; in short: as §3
[15] = tested on: Priestia megaterium; assay: Antibacterial activity against Bacillus megaterium NRRL 1353895 at 50 mg/ml after 24 hrs by agar diffusion test; format: functional; details: for zone of inhibition at 50000 µg/mL: NRRL 1353895, 24 h, read-out: DIZ; in short: as §1
[16] = tested on: Acinetobacter johnsonii; assay: Antibacterial activity against Acinetobacter johnsonii ATCC 17909 at 50 mg/ml after 24 hrs by agar diffusion test; format: functional; details: for zone of inhibition at 50000 µg/mL: ATCC 17909, 24 h, read-out: DIZ; in short: as §1
[17] = tested on: Micrococcus luteus; assay: Antibacterial activity against Sarcina lutea ATCC 9341 at 50 mg/ml after 24 hrs by agar diffusion test; format: functional; details: for zone of inhibition at 50000 µg/mL: ATCC 9341, 24 h, read-out: DIZ; in short: as §2
[18] = tested on: Micrococcus luteus; assay: Antibacterial activity against Micrococcus luteus ATCC 9631 at 50 mg/ml after 24 hrs by agar diffusion test; format: functional; details: for zone of inhibition at 50000 µg/mL: ATCC 9631, 24 h, read-out: DIZ; in short: as §1

Structure (SMILES) | MIC [1] [µM] | Ratio [3] | diameter of the inhibition zone (DIZ) [6] | diameter of the inhibition zone (DIZ) [7] | diameter of the inhibition zone (DIZ) [15] | diameter of the inhibition zone (DIZ) [8] | diameter of the inhibition zone (DIZ) [9] | diameter of the inhibition zone (DIZ) [16] | diameter of the inhibition zone (DIZ) [10] | diameter of the inhibition zone (DIZ) [17] | diameter of the inhibition zone (DIZ) [13] | diameter of the inhibition zone (DIZ) [18] | diameter of the inhibition zone (DIZ) [11] | also measured
CC[C@@H](CO)NCCN[C@@H](CC)CO.Cl.Cl [ETHAMBUTOL HYDROCHLORIDE] | 7.22 | – | – | – | – | – | – | – | – | – | – | – | – | solubility [2]: 100000 µg/mL
CC[C@@H](CO)NC(=O)c1ccccc1C(=O)N[C@@H](CC)CO | > 16.2 | 2 | – | – | – | – | – | – | – | – | – | – | – | –
CC[C@H](CO)N1Cc2ccccc2C1 | 10.5 (≈ 2 µg/mL) | – | – | – | – | – | – | – | – | – | – | – | – | IC50 [4]: 122 µM; Selectivity Index [5]: 11.7; solubility [2]: < 1000 µg/mL; zone of inhibition at 50000 µg/mL [6]: 11 mm; zone of inhibition at 50000 µg/mL [7]: 20 mm; zone of inhibition at 50000 µg/mL [8]: 23 mm; zone of inhibition at 50000 µg/mL [9]: 25 mm; zone of inhibition at 50000 µg/mL [10]: 25 mm; zone of inhibition at 50000 µg/mL [11]: 25 mm; zone of inhibition at 50000 µg/mL [12]: 21 mm; zone of inhibition at 50000 µg/mL [13]: 16 mm; zone of inhibition at 50000 µg/mL [14]: 10 mm
CC[C@H](CO)Nc1ccc2c3c(cccc13)C(=O)N([C@H](CC)CO)C2=O | 14 (≈ 5 µg/mL) | – | inactive | inactive | inactive | inactive | inactive | inactive | inactive | inactive | inactive | – | – | IC50 [4]: 47 µM; Selectivity Index [5]: 3.4; solubility [2]: < 1000 µg/mL; diameter of the inhibition zone (DIZ) [14]: inactive
CC[C@@H](CO)NP(=O)(c1ccccc1)c1ccccc1 | > 17.3 | 2 | – | – | – | – | – | – | – | – | – | – | – | –
CC[C@@H](CO)NC(=O)c1ccccc1O | > 23.9 | 2 | – | – | – | – | – | – | – | – | – | – | – | –
CC(C)=CCC/C(C)=C/CNCCNC1C2CC3CC(C2)CC1C3 (stereo unspecified) [SQ109] | – | 35 | – | – | – | – | – | – | – | – | – | – | – | –
CC[C@@H](CO)N1Cc2ccccc2C1=O | > 31.2 | 2 | – | – | – | – | – | – | – | – | – | – | – | –
CC[C@H](CO)N1C(=O)c2cccc3cccc(c23)C1=O | > 18.6 | – | inactive | inactive | inactive | inactive | inactive | inactive | inactive | inactive | inactive | inactive | inactive | diameter of the inhibition zone (DIZ) [12]: inactive; zone of inhibition at 50000 µg/mL [14]: 10 mm
CC[C@H](CO)n1cnc2ccccc2c1=O | 22.9 (≈ 5 µg/mL) | – | inactive | – | inactive | inactive | inactive | – | inactive | inactive | inactive | inactive | inactive | zone of inhibition at 50000 µg/mL [7]: 14 mm; zone of inhibition at 50000 µg/mL [16]: 14 mm; diameter of the inhibition zone (DIZ) [12]: inactive; diameter of the inhibition zone (DIZ) [14]: inactive
CC[C@@H](CO)NC(=O)/C=C/c1ccccc1 | > 22.8 | 2 | – | – | – | – | – | – | – | – | – | – | – | –
CC[C@H](CO)N1C(=O)C=C(C)C1=O | 27.3 (≈ 5 µg/mL) | – | – | – | – | – | – | – | – | – | – | – | – | zone of inhibition at 50000 µg/mL [6]: 21 mm; zone of inhibition at 50000 µg/mL [7]: 23 mm; zone of inhibition at 50000 µg/mL [15]: 20 mm; zone of inhibition at 50000 µg/mL [8]: 24 mm; zone of inhibition at 50000 µg/mL [9]: 28 mm; zone of inhibition at 50000 µg/mL [16]: 21 mm; zone of inhibition at 50000 µg/mL [10]: 20 mm; zone of inhibition at 50000 µg/mL [17]: 21 mm; zone of inhibition at 50000 µg/mL [18]: 22 mm; zone of inhibition at 50000 µg/mL [11]: 32 mm; zone of inhibition at 50000 µg/mL [12]: 20 mm; zone of inhibition at 50000 µg/mL [13]: 21 mm; zone of inhibition at 50000 µg/mL [14]: 25 mm
CC[C@H](CO)NC(=O)Nc1cccc2ccccc12 | > 19.4 | – | inactive | inactive | inactive | inactive | inactive | inactive | inactive | inactive | inactive | inactive | inactive | diameter of the inhibition zone (DIZ) [12]: inactive; diameter of the inhibition zone (DIZ) [14]: inactive
CCNC(=O)N[C@@H](CC)CO | > 24.4 | 2 | – | – | – | – | – | – | – | – | – | – | – | –
CC[C@H](CO)NC(=O)c1ccncc1 | > 25.7 | – | inactive | inactive | inactive | inactive | inactive | inactive | inactive | inactive | inactive | inactive | inactive | diameter of the inhibition zone (DIZ) [12]: inactive; diameter of the inhibition zone (DIZ) [14]: inactive
CC[C@@H]1COc2cc3ccccc3c(=O)n21 | 23.2 (≈ 5 µg/mL) | – | inactive | – | – | – | – | – | – | – | – | – | – | zone of inhibition at 50000 µg/mL [7]: 15 mm; zone of inhibition at 50000 µg/mL [15]: 13 mm; zone of inhibition at 50000 µg/mL [8]: 15 mm; zone of inhibition at 50000 µg/mL [9]: 18 mm; zone of inhibition at 50000 µg/mL [16]: 10 mm; zone of inhibition at 50000 µg/mL [10]: 12 mm; zone of inhibition at 50000 µg/mL [17]: 13 mm; zone of inhibition at 50000 µg/mL [18]: 15 mm; zone of inhibition at 50000 µg/mL [11]: 0 mm; zone of inhibition at 50000 µg/mL [12]: 20 mm; zone of inhibition at 50000 µg/mL [13]: 11 mm; zone of inhibition at 50000 µg/mL [14]: 35 mm
CC[C@H](CO)N1C(=O)CCC1=O | > 29.2 | – | inactive | inactive | inactive | inactive | inactive | inactive | inactive | inactive | inactive | inactive | inactive | diameter of the inhibition zone (DIZ) [12]: inactive; diameter of the inhibition zone (DIZ) [14]: inactive
CC[C@H](CO)NC(=O)/C=C/c1ccccc1 | 9.12 (≈ 2 µg/mL) | – | inactive | inactive | – | – | – | inactive | – | – | – | inactive | inactive | IC50 [4]: 211 µM; Selectivity Index [5]: 23.1; solubility [2]: < 1000 µg/mL; zone of inhibition at 50000 µg/mL [15]: 12 mm; zone of inhibition at 50000 µg/mL [8]: 12 mm; zone of inhibition at 50000 µg/mL [9]: 12 mm; zone of inhibition at 50000 µg/mL [10]: 12 mm; zone of inhibition at 50000 µg/mL [17]: 15 mm; zone of inhibition at 50000 µg/mL [12]: 11 mm; zone of inhibition at 50000 µg/mL [13]: 13 mm
